Data reported in paper PMC4109288 (Lancet, 2012).
Marks after values point to notes of the source that are not given here.

Legend:
BRAF wild-type melanoma = test: Tumour response in BRAF wild-type melanoma; assay type: in vivo, human; details: three patients with BRAF wild-type melanoma
Procedure, shortened: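 Patients had histologically confirmed incurable solid tumours, ECOG ≤1, and received accelerated dose titration from 12 mg daily on 21-day cycles until progression or intolerable toxicity. Response was assessed by RECIST 1.0. Baseline imaging was within 35 days. Restaging was at 9 weeks (escalation) or 6 weeks (expansion), then every 9 weeks.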

tumour FDG uptake = test: FDG-PET imaging at baseline and Week 2; assay type: in vivo, human; details: 35 mg QD–300 mg BID, Week 2
Procedure, shortened: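 Pharmacodynamic FDG-PET imaging at baseline and on Day 15 of daily dabrafenib-class dosing. Patients were in the accelerated dose-titration cohorts, which started at 12 mg daily on 21-day cycles.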

[1] = Phase I trial: safety and tolerability, adverse events; details: in vivo
[2] = tested on: V600 BRAF-mutant melanoma with untreated brain metastases; test: RP2D expansion, brain lesion assessment by MRI and PFS; assay type: in vivo, human
Procedure, shortened: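 Expansion cohort of patients with asymptomatic, untreated brain metastases ≥3 mm and no prior resection, stereotactic radiosurgery or whole-brain radiotherapy, given 150 mg BID. BRAF was centrally genotyped. Lesions were imaged by gadolinium-enhanced T1-weighted MRI, first at 6 weeks and then every 9 weeks. Sum of diameters of lesions ≥3 mm at baseline was expressed as % change from baseline. RECIST 1.0 applied. PFS by Kaplan–Meier.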

[3] = cited from earlier work; for Penetration of the blood-brain barrier: in vivo
[4] = tested on: non-V600E BRAF-mutant melanoma; test: Tumour response and PFS in melanoma with non-V600E BRAF mutations; assay type: in vivo, human
Procedure, shortened: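 Melanoma patients with V600K or non-V600 or complex BRAF mutations, treated at all dose levels (titration from 12 mg daily, 21-day cycles). Response was assessed by RECIST 1.0 with restaging at 9 or 6 weeks, then every 9 weeks, and 95% exact CIs were given. PFS was estimated by Kaplan–Meier from first dose. Treatment duration ran from first dose to last dose or the 25 March 2011 data cut.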

[5] = tested on: K601E BRAF-mutant cell line; details: cited from earlier work
[6] = tested on: BRAF-mutant metastatic melanoma; details: cited from earlier work
[7] = among the eight patients who progressed

## CC(C)(C)c1nc(-c2cccc(NS(=O)(=O)c3c(F)cccc3F)c2F)c(-c2ccnc(N)n2)s1 [dabrafenib, Dabrafenib]
BRAF wild-type melanoma
  Responses: no responses were observed
Tumour FDG uptake; 53 of 56 patients
  Patients with decrease in mean SUVmax of tumour FDG uptake vs baseline: 95%
Tumour FDG uptake; 56 patients
  Median decrease in mean SUVmax of tumour FDG uptake: 60%
  Range of percentage change from baseline in mean SUVmax: −100% to 19
[1]; human
  Patients experiencing AEs higher than grade 2: 24%
  Patients requiring dose reductions: 7%
  Patients requiring dose reductions for fatigue: 2%
  Patients requiring dose reductions for neutropenia: 1%
  Patients requiring dose reductions for pyrexia: 3%
  Patients with arthralgia of grade 2 or higher: less than 5%
  Patients with dose-limiting toxicities (DLTs): three of 20
  Patients with pyrexia as a serious AE: 4%
  Patients with treatment-related actinic keratosis: 10%
  Patients with treatment-related fatigue grade 2 or higher: 8%
  Patients with treatment-related hyperkeratosis: 26%
  Patients with treatment-related hyperkeratotic lesions of grade 2 or above: 3%
  Patients with treatment-related pyrexia: 20%
  Patients with treatment-related pyrexia grade 2 or higher: 6%
  Range of onset of cutaneous SCC: 9 to 217 days
  Range of time to first pyrexia: 1 to 532 days
  Treatment-related cutaneous squamous cell carcinoma, grade 2 or higher, Total: 20 (11) ^* n (%)
  Treatment-related cutaneous squamous cell carcinoma, toxicity grade 2: 0 n (%)
  Treatment-related cutaneous squamous cell carcinoma, toxicity grade 3: 20 (11) n (%)
  Treatment-related fatigue, grade 2 or higher, Total: 14 (8) n (%)
  Treatment-related fatigue, toxicity grade 2: 12 (7) n (%)
  Treatment-related fatigue, toxicity grade 3: 2 (1) n (%)
  Treatment-related pyrexia, grade 2 or higher, Total: (6) n (%)
  Treatment-related pyrexia, toxicity grade 2: 10 (5) n (%)
  Treatment-related pyrexia, toxicity grade 3: 1 (<1) n (%)
[1]
  Non-cutaneous SCC: not observed
  Patients with keratoacanthoma: three
  Photosensitivity: not observed
  Recurrence or metastasis of cutaneous SCC after local excision: no recurrence or metastasis was observed
[2]; RP2D
  Patients achieving complete resolution of all brain lesions: four of ten
[2]; among patients with responding brain lesions
  Patients with decreasing size of extracranial metastases: all nine
[2]; [7]
  Patients with site of progression in extracranial sites alone: three
  Patients with site of progression in the brain alone: three
[2]; n=10
  Survival at 5 months: All patients were alive at 5 months
[2]; remains on study at 19 months
  Time at which the most durable responder met criteria for progressive disease: 15 months
[3]
  Penetration of the blood-brain barrier: neither vemurafenib nor dabrafenib demonstrate penetration
[3]; preclinical, after single-dose administration, ref unpublished data
  Penetration of the intact blood–brain barrier by the parent drug: minimal penetration
[4]; V600K, all dose levels, nine patients
  Patients who received treatment for at least 6 months: 50%
[4]; three patients with non-V600 or complex BRAF mutations
  Responses: no responses were observed

## CCCS(=O)(=O)Nc1ccc(F)c(C(=O)c2c[nH]c3ncc(-c4ccc(Cl)cc4)cc23)c1F [vemurafenib]
[5]
  Inhibition in cell line with K601E mutation: less inhibition
[6]; Phase III, first-line vs dacarbazine, V600E mutant metastatic melanoma
  Reduction in risk of death: 63%
[6]; V600E BRAF-mutant metastatic melanoma, Phase I
  Unconfirmed responses: 81%
[6]; V600E-mutant BRAF metastatic melanoma, Phase III vs dacarbazine
  Confirmed response rate: 48%
[6]
  Photosensitivity: commonly reported
[6]; ten of 336 patients carrying the V600K mutation, Phase III
  Response rate: 40%
[3]
  Penetration of the blood-brain barrier: neither vemurafenib nor dabrafenib demonstrate penetration
